Data published in ChEMBL document CHEMBL3407346, “Design, synthesis, and biological evaluation of sulfonyl acrylonitriles as novel inhibitors of cancer metastasis and spread” (J Med Chem, 2015).
pEC50: −log10 of the molar value. Calls of active or inactive are those of the source. No cut-off for these calls is given here.

Legend:
[1] = Glutathione reactivity assessed as reduction in detectable GSH level by Ellman's reagent-based assay
Method in brief: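 Glutathione was measured with a commercial kit per the manufacturer's instructions, with TNB production rate proportional to GSH. Cell-free GSH was tested with compounds, and HT-29 luciferase cell lysates were assayed after compound exposure.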

HT-29 = assay: Reduction of cellular GSH level in human HT-29 cells incubated for 30 mins followed by co-culturing with human mesothelial cells measured after 5 hrs by […]; format: functional, cell-based
[2] = Cytotoxicity against human SKOV3 cells co-cultured with human mesothelial cells at 10 uM after 4 hrs by firefly luciferase assay relative to control; format: functional, SK-OV-3
Method in brief: (§1)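 Co-culture of luciferase-transduced cancer cells (puromycin/G418-selected retroviral pLuc) with confluent human mesothelial monolayers. Suspended cancer cells plus 10 µM compound (final) or DMSO were overlaid for 4 h. Non-adherent cells were washed off and surviving adherent cells quantified by firefly luciferase luminescence. Efficacy = treated/DMSO luminescence ratio; mean±SEM, n=3.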

[3] = Cytotoxicity against human SU86 cells co-cultured with human mesothelial cells at 10 uM after 4 hrs by firefly luciferase assay relative to control; format: functional; method in brief: as §1
[4] = Cytotoxicity against human BxPC3 cells co-cultured with human mesothelial cells at 10 uM after 4 hrs by firefly luciferase assay relative to control; format: functional, BXPC-3; method in brief: as §1
A2780 [5] = assay: Cytotoxicity against human A2780 cells co-cultured with human mesothelial cells at 10 uM after 4 hrs by firefly luciferase assay relative to control; format: functional; method in brief: as §1
A2780 [6] = assay: Induction of apoptosis in human A2780 cells assessed as increased cellular levels of cleaved PARP at 5 uM after 4 hrs by immunoblot analysis; format: functional, cell-based
Method in brief: (§2)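 A2780 cells were suspended and allowed to adhere for 4 h with DMSO or test compound (5 µM in DMSO). Cells were collected and lysed, lysates normalised for total protein, and cleaved PARP and cleaved caspase 3 detected by immunoblot with actin as loading control. A sulfide analog served as negative control.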

A2780 [7] = assay: Induction of apoptosis in human A2780 cells assessed as increased cellular levels of cleaved caspase 3 at 5 uM after 4 hrs by immunoblot analysis; format: functional, cell-based; method in brief: as §2
[8] = Cytotoxicity against human SU86 cells co-cultured with human mesothelial cells after 4 hrs by firefly luciferase assay relative to control; format: functional, cell-based
Method in brief: (§3)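 Luciferase-expressing cancer cells in suspension were treated with a series of compound concentrations or DMSO, overlaid on confluent human mesothelial monolayers for 4 h, and washed to remove non-adherent cells. Surviving adherent cells were read by luciferase luminescence relative to vehicle, and EC50 was derived from the concentration series.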

A2780 [9] = assay: Cytotoxicity against human A2780 cells co-cultured with human mesothelial cells after 4 hrs by firefly luciferase assay relative to control; format: functional, cell-based; conditions: A2780, 4 h; method in brief: as §3
[10] = Cytotoxicity against human BxPC3 cells co-cultured with human mesothelial cells after 4 hrs by firefly luciferase assay relative to control; format: functional, cell-based; conditions: BXPC-3, 4 h; method in brief: as §3
[11] = Cytotoxicity against human SKOV3 cells co-cultured with human mesothelial cells after 4 hrs by firefly luciferase assay relative to control; format: functional, cell-based; conditions: SK-OV-3, 4 h; method in brief: as §3

Row | Compound | Ratio [2] | Ratio [3] | Ratio [4] | Ratio (A2780 [5]) | further results
1 | C/C=C/S(=O)(=O)c1ccc(C(C)(C)C)cc1 | – | – | – | – | Activity [1]: inactive; Activity (HT-29): inactive
2 | N#C/C=C/S(=O)(=O)c1ccc(C2(C(=O)NCc3ccc(Cl)cc3)CCOCC2)cc1 | 0.71 | 0.66 | 0.3 | 0.46 | –
3 | C[C@H](NC(=O)C(C)(C)c1ccc(S(=O)(=O)/C=C/C#N)cc1)c1ccccc1 | 0.67 | 0.32 | 0.27 | 0.13 | –
4 | CC(C)(c1ccc(S(=O)(=O)/C=C/C#N)cc1)c1nc2ccccc2[nH]1 | 1.1 | 1.04 | 1.01 | 1.07 | –
5 | CCNc1nnc(C(C)(C)c2ccc(S(=O)(=O)/C=C/C#N)cc2)o1 | 1.12 | 0.96 | 1.02 | 0.86 | –
6 | CC(C)(c1ccc(S(=O)(=O)/C=C/C#N)cc1)c1nnc(C2CCCCC2)o1 | 0.28 | 0.27 | 0.13 | 0.02 | –
7 | N#C/C=C/S(=O)(=O)c1ccc(C2(C(=O)NCc3ccc(Cl)cc3)CCC2)cc1 | 0.3 | 0.36 | 0.21 | 0.13 | –
8 | CC(C)(C(=O)NCc1ccc(S(N)(=O)=O)cc1)c1ccc(S(=O)(=O)/C=C/C#N)cc1 | 0.96 | 1.11 | 1 | 1 | –
9 | N#C/C=C/S(=O)(=O)c1ccc(C2(C(=O)NC3CCCCC3)CCOCC2)cc1 | 0.88 | 1 | 0.67 | 1.12 | –
10 | Cc1cnc(C(C)(C)c2ccc(S(=O)(=O)/C=C/C#N)cc2)o1 | 0.26 | 0.37 | 0.09 | 0.03 | –
11 | CC(C)(C(=O)NCC(F)F)c1ccc(S(=O)(=O)/C=C/C#N)cc1 | 1.13 | 0.81 | 0.82 | 0.86 | –
12 | CC(C)(C(=O)NC1CCCCC1)c1ccc(S(=O)(=O)/C=C/C#N)cn1 | 0.58 | 0.61 | 0.16 | 0.16 | –
13 | CC(C)(c1ccc(S(=O)(=O)/C=C/C#N)cc1)c1nnc(Nc2ccccc2)o1 | 0.65 | 0.62 | 0.39 | 0.22 | –
14 | CC(C)(C(=O)NCc1ccc(F)cc1)c1ccc(S(=O)(=O)/C=C/C#N)cc1 | 0.6 | 0.18 | 0.23 | 0.11 | Activity [1]: Active; Activity (HT-29): Active
15 | CC(C)(C(=O)NCc1ccc(S(C)(=O)=O)cc1)c1ccc(S(=O)(=O)/C=C/C#N)cc1 | 0.78 | 1.09 | 0.99 | 0.95 | –
16 | C[C@@H](NC(=O)C(C)(C)c1ccc(S(=O)(=O)/C=C/C#N)cc1)c1ccccc1 | 0.64 | 0.21 | 0.21 | 0.1 | –
17 | C=CS(=O)(=O)c1ccc(C(C)(C)C)cc1 | – | – | – | – | Activity [1]: inactive; Activity (HT-29): inactive
18 | CN(Cc1ccc(F)cc1)C(=O)C(C)(C)c1ccc(S(=O)(=O)/C=C/C#N)cc1 | 0.22 | 0.23 | 0.11 | 0.02 | –
19 | CC(C)(C)c1cc(S(=O)(=O)/C=C/C#N)ccc1OCC(=O)O | 0.92 | 0.97 | 0.81 | 1.05 | –
20 | N#C/C=C/S(=O)(=O)c1ccc(C2(C(=O)NCc3ccc(F)cc3)CC2)cc1 | 0.43 | 0.64 | 0.34 | 0.06 | –
21 | CC(C)(C(=O)N1CCCCC1)c1ccc(S(=O)(=O)/C=C/C#N)cc1 | 0.51 | 0.51 | 0.25 | 0.08 | –

Row | Compound | Ratio [2] | Ratio [3] | Ratio [4] | Ratio (A2780 [5]) | further results
22 | CC(C)(C(=O)NCCc1ccccc1)c1ccc(S(=O)(=O)/C=C/C#N)cc1 | 0.56 | 0.29 | 0.15 | 0.1 | –
23 | N#C/C=C/S(=O)(=O)c1ccc(C2(C(=O)NC3CCCCC3)CC2)cc1 | 0.23 | 0.34 | 0.28 | 0.09 | –
24 | Cc1ccc2oc(COc3ccc(S(=O)(=O)/C=C/C#N)cc3C(C)(C)C)nc2c1 | 0.36 | 0.56 | 0.24 | 0.09 | –
25 | COc1cccc(CNC(=O)C(C)(C)c2ccc(S(=O)(=O)/C=C/C#N)cc2)c1 | 0.25 | 0.3 | 0.09 | 0.03 | –
26 | CC(C)(C)c1ccc(S/C=C/C#N)cc1 | – | – | – | – | Activity (A2780 [6]): inactive; Activity (A2780 [7]): inactive
27 | CC(C)(C(=O)NCc1cccc(F)c1)c1ccc(S(=O)(=O)/C=C/C#N)cc1 | 0.3 | 0.24 | 0.17 | 0.05 | –
28 | COc1ccccc1CNC(=O)C(C)(C)c1ccc(S(=O)(=O)/C=C/C#N)cc1 | 0.27 | 0.21 | 0.07 | 0.01 | –
29 | CC(C)(C(=O)NCC#Cc1ccccc1)c1ccc(S(=O)(=O)/C=C/C#N)cc1 | 0.4 | 0.5 | 0.14 | 0.07 | –
30 | CC(C)(C)c1cc(S(=O)(=O)/C=C/C#N)ccc1OCC(=O)NCc1ccc(F)cc1 | 0.23 | 0.28 | 0.1 | 0.02 | –
31 | COc1cccc(NC(=O)COc2ccc(S(=O)(=O)/C=C/C#N)cc2C(C)(C)C)c1 | 0.29 | 0.37 | 0.17 | 0.03 | –
32 | N#C/C=C/S(=O)(=O)c1ccc(C2(C(=O)Nc3ccccc3)CCC2)cc1 | 0.39 | 0.35 | 0.12 | 0.17 | –
33 | CC(C)(C)c1cccc(S(=O)(=O)/C=C/C#N)c1 | 0.35 | 0.13 | 0.08 | 0.1 | –
34 | Cc1ccc(O)c(NC(=O)COc2ccc(S(=O)(=O)/C=C/C#N)cc2C(C)(C)C)c1 | 0.24 | 0.38 | 0.1 | 0.05 | pEC50 [8]: 5.10; pEC50 (A2780 [9]): 5.62; pEC50 [10]: 5.42; pEC50 [11]: 5.18
35 | CC(C)(C(=O)NCc1ccc(-n2cccn2)cc1)c1ccc(S(=O)(=O)/C=C/C#N)cc1 | 0.84 | 0.49 | 0.48 | 0.34 | –
36 | CC(C)(C)c1ccc2cc(S(=O)(=O)/C=C/C#N)ccc2n1 | 0.35 | 0.45 | 0.22 | 0.04 | –
37 | CC(C)(C(=O)NCc1ccccc1F)c1ccc(S(=O)(=O)/C=C/C#N)cc1 | 0.3 | 0.2 | 0.15 | 0.03 | –
38 | COCCOCc1ccc(NC(=O)C(C)(C)c2ccc(S(=O)(=O)/C=C/C#N)cc2)cc1 | 0.6 | 0.66 | 0.4 | 0.26 | –
39 | CN(Cc1ccccc1)C(=O)C(C)(C)c1ccc(S(=O)(=O)/C=C/C#N)cc1 | 0.5 | 0.24 | 0.12 | 0.06 | Activity [1]: Active; Activity (HT-29): Active
40 | N#C/C=C/S(=O)(=O)c1ccc(C2(C(=O)Nc3ccccc3)CCOCC2)cc1 | 0.97 | 0.92 | 0.85 | 0.87 | –
41 | CC(C)(C(=O)Nc1ccccc1)c1ccc(S(=O)(=O)/C=C/C#N)cc1 | 0.55 | 0.52 | 0.22 | 0.17 | –
42 | CC(C)(C(=O)N[C@H]1CCCCNC1=O)c1ccc(S(=O)(=O)/C=C/C#N)cc1 | 0.85 | 0.97 | 0.82 | 0.84 | –
